Data: ChEMBL document CHEMBL4229344 (Eur J Med Chem, 2018)

Assays:
[1] = target: Atypical kinase COQ8B, mitochondrial (Homo sapiens) (UniProt Q96D53); assay: Binding affinity to wild-type human full length ADCK4 (M1 to S544 residues) expressed in bacterial expression system assessed as residual binding level at 1 uM by Kinomescan method relative to control
How it was run: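 KINOMEscan competition binding against 468 purified kinases/mutants, test compound at 1 µM; residual binding relative to control.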

[2] = test system: Serine/threonine-protein kinase B-raf (Homo sapiens), P15056 [V600E]; assay: Binding affinity to human partial length BRAF V600E mutant (S429 to E741 residues) expressed in mammalian expression system assessed as residual binding level at 1 uM by Kinomescan method relative to control
How it was run: (§1)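 Kinome-wide single-concentration binding screen (KINOMEscan) at 1 μM against a panel of 468 purified kinases and mutants. Read-out is relative binding of each kinase compared with control. Selectivity across the panel was summarised as an S(10) score.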

[3] = target: Citron Rho-interacting kinase (Homo sapiens) (UniProt O14578); assay: Binding affinity to wild-type human partial length CIT (M68 to E432 residues) expressed in bacterial expression system assessed as residual binding level at 1 uM by Kinomescan method relative to control
How it was run: (§2)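 Kinome-wide competition binding screen against a panel of 468 purified kinases/mutants, with the test compound at a single concentration of 1 μM. Read-out is the relative binding activity of each kinase in the presence of compound.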

[4] = target: Serine/threonine-protein kinase DCLK2 (Homo sapiens) (UniProt Q8N568); assay: Binding affinity to wild-type human partial length DCAMKL2 (K273 to V664 residues) expressed in bacterial expression system assessed as residual binding level at 1 uM by Kinomescan method relative to control
[5] = test system: Epidermal growth factor receptor (Homo sapiens), P00533 [L858R,T790M]; assay: Binding affinity to human partial length EGFR L858R/T790M double mutant (R669 to V1011 residues) expressed in mammalian expression system assessed as residual binding level at 1 uM by Kinomescan method relative to control; how it was run: as §1
[6] = target: Ephrin type-A receptor 8 (Homo sapiens) (UniProt P29322); assay: Binding affinity to wild-type human partial length EPHA8 (Q608 to C920 residues) expressed in bacterial expression system assessed as residual binding level at 1 uM by Kinomescan method relative to control; how it was run: as §2
[7] = target: Dual specificity mitogen-activated protein kinase kinase 1 (Homo sapiens) (UniProt Q02750); assay: Binding affinity to wild-type human full length MEK1 (M1 to V393 residues) expressed in mammalian expression system assessed as residual binding level at 1 uM by Kinomescan method relative to control
How it was run: (§3)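 Single-concentration KINOMEscan (DiscoverX) binding screen at 1 μM against a panel of 468 purified kinases and mutants. The read-out is binding relative to control.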

[8] = test system: Hepatocyte growth factor receptor (Homo sapiens), P08581 [Y1235D]; assay: Binding affinity to human partial length MET Y1235D mutant (D1010 to S1367 residues) expressed in bacterial expression system assessed as residual binding level at 1 uM by Kinomescan method relative to control; how it was run: as §1
[9] = target: Serine/threonine-protein kinase 26 (Homo sapiens) (UniProt Q9P289); assay: Binding affinity to wild-type human full length MST4 (M1 to P416 residues) expressed in mammalian expression system assessed as residual binding level at 1 uM by Kinomescan method relative to control; how it was run: as §3
[10] = target: Muscle, skeletal receptor tyrosine-protein kinase (Homo sapiens) (UniProt O15146); assay: Binding affinity to wild-type human partial length MUSK (M553 to V869 residues) expressed in bacterial expression system assessed as residual binding level at 1 uM by Kinomescan method relative to control
[11] = target: Myosin light chain kinase, smooth muscle (Homo sapiens) (UniProt Q15746); assay: Binding affinity to wild-type human full length MYLK (M854 to E1845 residues) expressed in mammalian expression system assessed as residual binding level at 1 uM by Kinomescan method relative to control; how it was run: as §3
[12] = test system: Phosphatidylinositol 4,5-bisphosphate 3-kinase catalytic subunit alpha isoform (Homo sapiens), P42336 [M1043I]; assay: Binding affinity to human partial length PIK3CA M1043I mutant (R108 to N1068 residues) expressed in mammalian expression system assessed as residual binding level at 1 uM by Kinomescan method relative to control; how it was run: as §1
[13] = target: Protein-tyrosine kinase 2-beta (Homo sapiens) (UniProt Q14289); assay: Binding affinity to wild-type human full length PYK2 (M1 to E967 residues) expressed in bacterial expression system assessed as residual binding level at 1 uM by Kinomescan method relative to control; how it was run: as §3
[14] = target: NUAK family SNF1-like kinase 2 (Homo sapiens) (UniProt Q9H093); assay: Binding affinity to wild-type human partial length SNARK (P22 to A333 residues) expressed in mammalian expression system assessed as residual binding level at 1 uM by Kinomescan method relative to control
[15] = target: Proto-oncogene tyrosine-protein kinase Src (Homo sapiens) (UniProt P12931); assay: Binding affinity to wild-type human partial length SRC (L240 to L536 residues) expressed in bacterial expression system assessed as residual binding level at 1 uM by Kinomescan method relative to control
[16] = target: Tyrosine-protein kinase Srms (Homo sapiens) (UniProt Q9H3Y6); assay: Binding affinity to wild-type human partial length SRMS (L208 to P488 residues) expressed in mammalian expression system assessed as residual binding level at 1 uM by Kinomescan method relative to control
[17] = target: Serine/threonine-protein kinase tousled-like 1 (Homo sapiens) (UniProt Q9UKI8); assay: Binding affinity to wild-type human partial length TLK1 (K447 to A754 residues) expressed in bacterial expression system assessed as residual binding level at 1 uM by Kinomescan method relative to control
[18] = target: Vascular endothelial growth factor receptor 2 (Homo sapiens) (UniProt P35968); assay: Binding affinity to wild-type human partial length VEGFR2 (R787 to P1253 residues) expressed in mammalian expression system assessed as residual binding level at 1 uM by Kinomescan method relative to control
How it was run: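 KINOMEscan competition binding against a panel of 468 purified kinases/mutants, compound tested at 1 μM; readout is relative binding activity versus control.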

[19] = target: Mast/stem cell growth factor receptor Kit (Homo sapiens, UniProt P10721); assay: Inhibition of c-KIT (unknown origin) using poly(4:1 Glu,Tyr) peptide as substrate preincubated for 1 hr followed by addition of ATP and measured after 30 mins by ADP-Glo bioluminescence assay
[20] = MRT (0 to t) in Sprague-Dawley rat at 10 mg/kg, po; type: ADME, organism-based; settings: in vivo
[21] = Cmax in Sprague-Dawley rat at 10 mg/kg, po; type: ADME, organism-based; design: dose 10 mg/kg, route oral; settings: in vivo
How it was run: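 Male Sprague-Dawley rats, 6–8 weeks old and fasted overnight, dosed IV at 1 mg/kg or PO at 10 mg/kg. Formulation was 5% DMSO/40% PEG400/55% saline (1 mg/mL). Jugular blood collected on heparin from 1 min to 8 h (IV) or 5 min to 24 h (PO). Plasma separated by centrifugation at 2–8 °C and stored at −80 °C.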

Sequence of Protein-tyrosine kinase 2-beta (Homo sapiens) (Q14289 whole entry, looked up, the tested form may be a part): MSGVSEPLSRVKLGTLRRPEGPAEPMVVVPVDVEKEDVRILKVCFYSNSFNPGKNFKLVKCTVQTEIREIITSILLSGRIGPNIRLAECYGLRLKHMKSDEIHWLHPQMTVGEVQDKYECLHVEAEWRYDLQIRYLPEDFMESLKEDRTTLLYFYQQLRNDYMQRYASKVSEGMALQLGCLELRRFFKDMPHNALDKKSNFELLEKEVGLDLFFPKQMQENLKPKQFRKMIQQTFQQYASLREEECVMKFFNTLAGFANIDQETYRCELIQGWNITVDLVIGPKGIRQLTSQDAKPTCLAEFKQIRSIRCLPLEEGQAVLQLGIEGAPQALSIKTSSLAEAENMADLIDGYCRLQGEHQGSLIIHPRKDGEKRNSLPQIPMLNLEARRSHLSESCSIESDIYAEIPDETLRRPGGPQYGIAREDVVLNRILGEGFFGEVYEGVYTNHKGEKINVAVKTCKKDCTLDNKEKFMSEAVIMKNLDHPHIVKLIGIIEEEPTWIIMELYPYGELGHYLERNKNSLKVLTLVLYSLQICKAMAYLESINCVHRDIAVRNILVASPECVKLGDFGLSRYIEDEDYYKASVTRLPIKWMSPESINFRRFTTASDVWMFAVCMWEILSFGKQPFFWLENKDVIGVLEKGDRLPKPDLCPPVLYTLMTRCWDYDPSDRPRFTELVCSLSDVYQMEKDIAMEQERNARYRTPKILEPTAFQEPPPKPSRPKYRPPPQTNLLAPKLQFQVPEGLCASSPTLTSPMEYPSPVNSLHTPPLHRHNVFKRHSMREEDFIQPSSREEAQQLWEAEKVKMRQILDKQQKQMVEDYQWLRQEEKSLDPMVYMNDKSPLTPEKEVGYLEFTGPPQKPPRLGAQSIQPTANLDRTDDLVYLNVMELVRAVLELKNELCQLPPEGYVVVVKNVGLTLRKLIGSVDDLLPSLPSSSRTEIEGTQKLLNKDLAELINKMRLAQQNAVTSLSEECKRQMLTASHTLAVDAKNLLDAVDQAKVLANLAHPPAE
Sequence of Dual specificity mitogen-activated protein kinase kinase 1 (Homo sapiens) (Q02750 whole entry, the tested form may be a part): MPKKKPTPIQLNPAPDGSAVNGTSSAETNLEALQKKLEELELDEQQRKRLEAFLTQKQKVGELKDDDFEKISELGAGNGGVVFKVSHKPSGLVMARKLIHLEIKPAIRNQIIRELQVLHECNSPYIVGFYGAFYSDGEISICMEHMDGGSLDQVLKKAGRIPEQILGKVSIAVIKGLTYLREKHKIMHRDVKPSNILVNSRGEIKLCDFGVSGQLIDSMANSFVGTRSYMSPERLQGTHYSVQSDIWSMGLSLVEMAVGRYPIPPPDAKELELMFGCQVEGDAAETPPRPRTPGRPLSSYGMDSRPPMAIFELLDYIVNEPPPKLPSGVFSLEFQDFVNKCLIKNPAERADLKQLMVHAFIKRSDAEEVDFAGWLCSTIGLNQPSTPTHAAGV
Sequence of Proto-oncogene tyrosine-protein kinase Src (Homo sapiens) (P12931 2-536 limits assumed): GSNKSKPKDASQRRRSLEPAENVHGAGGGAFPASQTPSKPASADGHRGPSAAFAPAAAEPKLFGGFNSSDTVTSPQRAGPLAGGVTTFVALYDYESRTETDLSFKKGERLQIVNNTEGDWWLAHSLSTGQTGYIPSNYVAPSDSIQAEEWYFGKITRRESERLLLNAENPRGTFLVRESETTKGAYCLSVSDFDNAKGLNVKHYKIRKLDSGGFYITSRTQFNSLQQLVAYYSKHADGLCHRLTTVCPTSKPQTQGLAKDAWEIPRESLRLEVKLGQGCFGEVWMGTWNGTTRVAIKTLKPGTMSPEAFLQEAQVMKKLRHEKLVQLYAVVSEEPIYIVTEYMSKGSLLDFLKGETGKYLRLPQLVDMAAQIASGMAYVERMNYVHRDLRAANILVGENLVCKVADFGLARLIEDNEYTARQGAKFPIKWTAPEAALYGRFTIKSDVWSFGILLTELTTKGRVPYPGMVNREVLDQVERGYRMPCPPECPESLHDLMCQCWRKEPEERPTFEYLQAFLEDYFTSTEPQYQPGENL
Sequence of Vascular endothelial growth factor receptor 2 (Homo sapiens) (P35968 whole entry, the tested form may be a part): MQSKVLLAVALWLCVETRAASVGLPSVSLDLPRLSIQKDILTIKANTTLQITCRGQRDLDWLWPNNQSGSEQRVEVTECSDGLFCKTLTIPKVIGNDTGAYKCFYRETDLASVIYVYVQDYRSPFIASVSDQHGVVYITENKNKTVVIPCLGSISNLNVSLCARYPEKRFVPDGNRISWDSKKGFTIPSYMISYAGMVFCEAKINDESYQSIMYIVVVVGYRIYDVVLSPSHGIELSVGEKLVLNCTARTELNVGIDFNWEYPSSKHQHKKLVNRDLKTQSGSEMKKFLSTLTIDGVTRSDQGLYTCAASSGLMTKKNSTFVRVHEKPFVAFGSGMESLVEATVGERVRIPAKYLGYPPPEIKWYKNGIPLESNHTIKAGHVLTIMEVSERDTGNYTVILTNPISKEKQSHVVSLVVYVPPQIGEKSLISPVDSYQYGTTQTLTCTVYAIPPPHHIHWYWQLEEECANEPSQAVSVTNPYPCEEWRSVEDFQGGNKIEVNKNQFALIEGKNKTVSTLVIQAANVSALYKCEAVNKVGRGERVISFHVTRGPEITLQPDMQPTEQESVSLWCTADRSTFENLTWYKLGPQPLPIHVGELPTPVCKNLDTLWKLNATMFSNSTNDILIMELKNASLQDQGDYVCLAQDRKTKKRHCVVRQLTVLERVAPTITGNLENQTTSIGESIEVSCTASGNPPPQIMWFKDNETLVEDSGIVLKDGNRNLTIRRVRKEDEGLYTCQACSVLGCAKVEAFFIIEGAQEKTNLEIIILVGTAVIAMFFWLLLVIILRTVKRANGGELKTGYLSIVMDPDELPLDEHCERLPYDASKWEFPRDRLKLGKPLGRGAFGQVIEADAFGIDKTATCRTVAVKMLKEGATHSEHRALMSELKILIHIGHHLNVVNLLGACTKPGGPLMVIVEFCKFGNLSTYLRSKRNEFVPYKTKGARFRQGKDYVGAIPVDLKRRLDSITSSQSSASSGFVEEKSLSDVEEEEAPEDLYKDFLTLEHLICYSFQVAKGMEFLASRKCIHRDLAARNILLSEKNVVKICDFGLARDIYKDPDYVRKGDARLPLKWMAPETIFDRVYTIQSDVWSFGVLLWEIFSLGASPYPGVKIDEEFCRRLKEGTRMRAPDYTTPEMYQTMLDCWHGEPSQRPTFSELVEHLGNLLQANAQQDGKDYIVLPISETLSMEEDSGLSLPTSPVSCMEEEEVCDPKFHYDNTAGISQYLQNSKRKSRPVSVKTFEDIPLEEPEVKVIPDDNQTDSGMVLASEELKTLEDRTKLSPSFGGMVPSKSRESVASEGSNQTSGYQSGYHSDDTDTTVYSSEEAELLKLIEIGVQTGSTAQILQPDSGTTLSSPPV
Sequence of Atypical kinase COQ8B, mitochondrial (Homo sapiens) (Q96D53 whole entry, the tested form may be a part): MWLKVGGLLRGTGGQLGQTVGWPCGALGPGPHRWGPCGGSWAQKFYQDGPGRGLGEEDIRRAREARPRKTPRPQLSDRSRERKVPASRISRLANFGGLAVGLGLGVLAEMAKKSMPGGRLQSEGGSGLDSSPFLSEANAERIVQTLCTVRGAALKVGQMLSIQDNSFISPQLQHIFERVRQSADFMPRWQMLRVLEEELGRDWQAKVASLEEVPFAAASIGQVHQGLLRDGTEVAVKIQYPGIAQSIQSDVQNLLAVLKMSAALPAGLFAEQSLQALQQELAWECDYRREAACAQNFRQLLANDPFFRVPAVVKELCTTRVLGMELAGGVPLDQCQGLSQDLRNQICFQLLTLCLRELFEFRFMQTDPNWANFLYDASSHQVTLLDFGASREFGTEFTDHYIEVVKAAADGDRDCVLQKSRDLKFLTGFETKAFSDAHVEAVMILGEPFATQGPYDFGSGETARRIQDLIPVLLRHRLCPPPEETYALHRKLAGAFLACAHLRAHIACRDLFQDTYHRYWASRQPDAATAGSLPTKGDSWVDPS
Sequence of Muscle, skeletal receptor tyrosine-protein kinase (Homo sapiens) (O15146 whole entry, the tested form may be a part): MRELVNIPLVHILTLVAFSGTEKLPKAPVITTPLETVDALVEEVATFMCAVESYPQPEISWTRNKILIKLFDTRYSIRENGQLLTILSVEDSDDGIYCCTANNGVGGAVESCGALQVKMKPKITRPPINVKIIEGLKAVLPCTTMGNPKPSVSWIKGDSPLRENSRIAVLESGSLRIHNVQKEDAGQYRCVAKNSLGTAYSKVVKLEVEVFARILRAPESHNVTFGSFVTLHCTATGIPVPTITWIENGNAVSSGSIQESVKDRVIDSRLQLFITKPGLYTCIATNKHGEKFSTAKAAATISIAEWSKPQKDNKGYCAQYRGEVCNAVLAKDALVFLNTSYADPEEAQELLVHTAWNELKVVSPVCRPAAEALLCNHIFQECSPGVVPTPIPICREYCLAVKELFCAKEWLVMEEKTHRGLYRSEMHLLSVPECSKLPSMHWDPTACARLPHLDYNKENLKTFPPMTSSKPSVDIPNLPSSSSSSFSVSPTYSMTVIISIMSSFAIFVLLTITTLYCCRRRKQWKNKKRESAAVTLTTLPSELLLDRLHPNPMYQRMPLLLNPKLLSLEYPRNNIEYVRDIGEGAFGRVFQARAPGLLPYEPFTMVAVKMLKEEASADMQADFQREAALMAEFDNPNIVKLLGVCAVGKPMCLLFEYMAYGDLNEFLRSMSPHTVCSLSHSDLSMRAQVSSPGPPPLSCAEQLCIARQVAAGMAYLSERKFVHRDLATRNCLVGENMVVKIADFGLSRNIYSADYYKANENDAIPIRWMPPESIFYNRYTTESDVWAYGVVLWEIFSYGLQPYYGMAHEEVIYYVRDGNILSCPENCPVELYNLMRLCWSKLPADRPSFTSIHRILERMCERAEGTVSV

Cc1ccc(NC(=O)c2ccc(CN(CCN(C)C)C(=O)c3cccnc3)cc2)cc1Nc1nccc(-c2cccnc2)n1
Activity [1]: 94% | Activity [2]: 49% | Activity [3]: 89% | Activity [4]: 96% | Activity [5]: 94% | Activity [6]: 89% | Activity [7]: 97% | Activity [8]: 93% | Activity [9]: 99% | Activity [10]: 100% | Activity [11]: 100% | Activity [12]: 100% | Activity [13]: 99% | Activity [14]: 100% | Activity [15]: 100% | Activity [16]: 97% | Activity [17]: 100% | Activity [18]: 92% | IC50 [19]: > 10 µM | MRT last [20]: 3.33 h | Cmax [21]: 28.9 ng/mL
